Source: ChEMBL document CHEMBL3259614, “Design, synthesis, and structure-activity relationship studies of novel fused heterocycles-linked triazoles with good activity and water solubility” (J Med Chem, 2014)
Values after ≈ are worked out from the molar mass of the structure shown.

Assays:
Type in all cases: functional
Candida albicans [1] = assay: Antimicrobial activity against Candida albicans Y0109 after 24 hrs by serial dilution method; conditions: Y0109, 24 h
Summary of the method: (§1)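 Broth serial dilution MIC in 96-well plates following NCCLS/CLSI methods. Compounds were dissolved in DMSO and serially diluted in growth medium, with incubation at 35 °C. […] C. parapsilosis 22019 served as the quality-control strain in each assay.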

Candida parapsilosis = assay: Antimicrobial activity against Candida parapsilosis 22019 after 24 hrs by serial dilution method; conditions: Lodderomyces parapsilosis, 22019, 24 h; summary of the method: as §1
Candida albicans [2] = assay: Antimicrobial activity against Candida albicans SC5314 after 24 hrs by serial dilution method; conditions: SC5314, 24 h; summary of the method: as §1
Aspergillus fumigatus = assay: Antimicrobial activity against Aspergillus fumigatus 7544 after 48 hrs by serial dilution method; conditions: Aspergillus fumigatus, 7544, 48 h; summary of the method: as §1
Nakaseomyces glabratus = assay: Antimicrobial activity against Candida glabrata 537 after 24 hrs by serial dilution method; conditions: Nakaseomyces glabratus, 537, 24 h; summary of the method: as §1
Cryptococcus neoformans = assay: Antimicrobial activity against Cryptococcus neoformans 32609 after 72 hrs by serial dilution method; conditions: Cryptococcus neoformans, 32609, 72 h; summary of the method: as §1

Row | Compound | MIC (Candida albicans [1]) [µg/mL] | MIC (Candida parapsilosis) [µg/mL] | MIC (Candida albicans [2]) [µg/mL] | MIC (Aspergillus fumigatus) [µg/mL] | MIC (Nakaseomyces glabratus) [µg/mL] | MIC (Cryptococcus neoformans) [µg/mL]
1 | C[C@@H](N1CCc2nc(-c3ccsc3)sc2C1)[C@](O)(Cn1cncn1)c1ccc(F)cc1F | 0.25 (≈ 0.528 µM) | 0.25 (≈ 0.528 µM) | 0.25 (≈ 0.528 µM) | 8 (≈ 16.9 µM) | 0.25 (≈ 0.528 µM) | 0.25 (≈ 0.528 µM)
2 | C[C@@H](N1CCn2nc(-c3ccco3)nc2C1)[C@](O)(Cn1cncn1)c1ccc(F)cc1F | 0.125 (≈ 0.283 µM) | 0.25 (≈ 0.566 µM) | 0.125 (≈ 0.283 µM) | 16 (≈ 36.2 µM) | 0.25 (≈ 0.566 µM) | 0.25 (≈ 0.566 µM)
3 | C[C@@H](N1CCn2nc(-c3ccsc3)nc2C1)[C@](O)(Cn1cncn1)c1ccc(F)cc1F | 0.125 (≈ 0.273 µM) | 0.125 (≈ 0.273 µM) | 0.125 (≈ 0.273 µM) | 16 (≈ 35 µM) | 0.125 (≈ 0.273 µM) | 0.125 (≈ 0.273 µM)
4 | C[C@@H](N1CCn2nc(Br)nc2C1)[C@](O)(Cn1cncn1)c1ccc(F)cc1F | 0.125 (≈ 0.275 µM) | 0.25 (≈ 0.55 µM) | 0.125 (≈ 0.275 µM) | 16 (≈ 35.2 µM) | 0.5 (≈ 1.1 µM) | 0.25 (≈ 0.55 µM)
5 | C[C@@H](N1CCn2nc(-c3ccncc3)nc2C1)[C@](O)(Cn1cncn1)c1ccc(F)cc1F | 0.0625 (≈ 0.138 µM) | 0.0312 (≈ 0.0691 µM) | 0.0625 (≈ 0.138 µM) | 16 (≈ 35.4 µM) | 0.125 (≈ 0.276 µM) | 0.125 (≈ 0.276 µM)
6 | C[C@@H](N1CCn2nc(-c3cncnc3)nc2C1)[C@](O)(Cn1cncn1)c1ccc(F)cc1F | 0.125 (≈ 0.276 µM) | 0.0625 (≈ 0.138 µM) | 0.0312 (≈ 0.0689 µM) | 32 (≈ 70.6 µM) | 0.0625 (≈ 0.138 µM) | 0.0625 (≈ 0.138 µM)
7 | C[C@@H](N1CCn2nc(-c3ccc(F)nc3)nc2C1)[C@](O)(Cn1cncn1)c1ccc(F)cc1F | 0.0625 (≈ 0.133 µM) | 0.0625 (≈ 0.133 µM) | 0.0156 (≈ 0.0332 µM) | 2 (≈ 4.25 µM) | 0.0312 (≈ 0.0664 µM) | 0.0312 (≈ 0.0664 µM)
8 | C[C@@H](N1CCn2nc(-c3cncc(F)c3)nc2C1)[C@](O)(Cn1cncn1)c1ccc(F)cc1F | 0.125 (≈ 0.266 µM) | 0.125 (≈ 0.266 µM) | 0.125 (≈ 0.266 µM) | 32 (≈ 68 µM) | 1 (≈ 2.13 µM) | 0.125 (≈ 0.266 µM)
9 | C[C@@H](N1CCn2nc(-c3cncc(C#N)c3)nc2C1)[C@](O)(Cn1cncn1)c1ccc(F)cc1F | 0.125 (≈ 0.262 µM) | 0.25 (≈ 0.524 µM) | 0.125 (≈ 0.262 µM) | 64 (≈ 134 µM) | 1 (≈ 2.09 µM) | 0.125 (≈ 0.262 µM)
10 | COc1ccc(-c2nc3n(n2)CCN([C@H](C)[C@](O)(Cn2cncn2)c2ccc(F)cc2F)C3)cn1 | 0.125 (≈ 0.259 µM) | 0.125 (≈ 0.259 µM) | 0.0625 (≈ 0.13 µM) | 32 (≈ 66.3 µM) | 0.5 (≈ 1.04 µM) | 0.25 (≈ 0.518 µM)
11 | Cc1ncc(-c2nc3n(n2)CCN([C@H](C)[C@](O)(Cn2cncn2)c2ccc(F)cc2F)C3)cn1 | 0.125 (≈ 0.267 µM) | 0.125 (≈ 0.267 µM) | 0.0625 (≈ 0.134 µM) | 32 (≈ 68.5 µM) | 0.25 (≈ 0.535 µM) | 0.125 (≈ 0.267 µM)
12 | COc1ncc(-c2nc3n(n2)CCN([C@H](C)[C@](O)(Cn2cncn2)c2ccc(F)cc2F)C3)cn1 | 0.125 (≈ 0.259 µM) | 0.25 (≈ 0.517 µM) | 0.0625 (≈ 0.129 µM) | 32 (≈ 66.2 µM) | 0.25 (≈ 0.517 µM) | 0.5 (≈ 1.03 µM)
13 | C[C@@H](N1CCc2nc(Br)sc2C1)[C@](O)(Cn1cncn1)c1ccc(F)cc1F | 1 (≈ 2.13 µM) | 1 (≈ 2.13 µM) | 1 (≈ 2.13 µM) | 32 (≈ 68 µM) | 1 (≈ 2.13 µM) | 0.5 (≈ 1.06 µM)

Second part, the compound after the results:

Row | MIC (Candida albicans [1]) [µg/mL] | MIC (Candida parapsilosis) [µg/mL] | MIC (Candida albicans [2]) [µg/mL] | MIC (Aspergillus fumigatus) [µg/mL] | MIC (Nakaseomyces glabratus) [µg/mL] | MIC (Cryptococcus neoformans) [µg/mL] | Compound
14 | 1 (≈ 1.99 µM) | 2 (≈ 3.98 µM) | 0.5 (≈ 0.996 µM) | 32 (≈ 63.7 µM) | 1 (≈ 1.99 µM) | 1 (≈ 1.99 µM) | C[C@@H](N1CCc2nc(-c3ccc(Cl)cc3)sc2C1)[C@](O)(Cn1cncn1)c1ccc(F)cc1F
15 | 2 (≈ 3.73 µM) | 2 (≈ 3.73 µM) | 1 (≈ 1.87 µM) | 32 (≈ 59.8 µM) | 1 (≈ 1.87 µM) | 2 (≈ 3.73 µM) | C[C@@H](N1CCc2nc(-c3ccc(C(F)(F)F)cc3)sc2C1)[C@](O)(Cn1cncn1)c1ccc(F)cc1F
16 | 1 (≈ 2.01 µM) | 0.5 (≈ 1 µM) | 1 (≈ 2.01 µM) | 16 (≈ 32.2 µM) | 1 (≈ 2.01 µM) | 1 (≈ 2.01 µM) | COc1ccc(-c2nc3c(s2)CN([C@H](C)[C@](O)(Cn2cncn2)c2ccc(F)cc2F)CC3)cc1
17 | 1 (≈ 2.08 µM) | 0.5 (≈ 1.04 µM) | 0.5 (≈ 1.04 µM) | 16 (≈ 33.2 µM) | 1 (≈ 2.08 µM) | 0.5 (≈ 1.04 µM) | Cc1ccc(-c2nc3c(s2)CN([C@H](C)[C@](O)(Cn2cncn2)c2ccc(F)cc2F)CC3)cc1
18 | 1 (≈ 2.06 µM) | 2 (≈ 4.12 µM) | 1 (≈ 2.06 µM) | 16 (≈ 33 µM) | 4 (≈ 8.24 µM) | 1 (≈ 2.06 µM) | C[C@@H](N1CCc2nc(-c3ccc(F)cc3)sc2C1)[C@](O)(Cn1cncn1)c1ccc(F)cc1F
19 | 1 (≈ 1.83 µM) | 4 (≈ 7.32 µM) | 1 (≈ 1.83 µM) | 16 (≈ 29.3 µM) | 2 (≈ 3.66 µM) | 1 (≈ 1.83 µM) | C[C@@H](N1CCc2nc(-c3ccc(Br)cc3)sc2C1)[C@](O)(Cn1cncn1)c1ccc(F)cc1F
20 | 1 (≈ 1.96 µM) | 0.5 (≈ 0.981 µM) | 0.5 (≈ 0.981 µM) | 16 (≈ 31.4 µM) | 1 (≈ 1.96 µM) | 1 (≈ 1.96 µM) | CC(C)c1ccc(-c2nc3c(s2)CN([C@H](C)[C@](O)(Cn2cncn2)c2ccc(F)cc2F)CC3)cc1
